These results are taken from ChEMBL document CHEMBL1124808, “The synthesis and antiallergy activity of 1-(aryloxy)-4-(4-arylpiperazinyl)-2-butanol derivatives” (1990).

Each structure is given as a SMILES string.

Assay [1] concerns Rattus norvegicus. The assay can be described thus: Percent change in volume of foot edema of test compound to that of positive control was determined at a dose of 31.6 mg/kg in rat; -41/-61. The class given is functional.
Assay [2] deals with Rattus norvegicus. The assay can be described thus: Percent change in volume of foot edema of test compound to that of positive control was determined at a dose of 31.6 mg/kg in rat; -90/-83. The class given is functional.
In assay [3] the test system is Rattus norvegicus. Nature of the assay: Percent change in volume of foot edema of test compound to that of positive control was determined at a dose of 10 mg/kg in rat; -46/-83. In kind it is functional.
Assay [4] deals with Rattus norvegicus. The assay can be described thus: Percent change in volume of foot edema of test compound to that of positive control was determined at a dose of 3.16 mg/kg in rat; -32/-78. In kind it is functional.
Assay [5] deals with Rattus norvegicus. The assay can be described thus: Percent change in volume of foot edema of test compound to that of positive control was determined at a dose of 31.6 mg/kg in rat; -64/-73. The class given is functional.
Assay [6] deals with Rattus norvegicus. Nature of the assay: Percent change in volume of foot edema of test compound to that of positive control was determined at a dose of 10 mg/kg in rat; -15/-73. In kind it is functional.
Assay [7] deals with Rattus norvegicus. Nature of the assay: Percent change in volume of foot edema of test compound to that of positive control was determined at a dose of 31.6 mg/kg in rat; -25/-93.
The subject of assay [8] is Rattus norvegicus. The assay can be described thus: Percent change in volume of foot edema of test compound to that of positive control was determined at a dose of 10 mg/kg in rat; -39/-72. In kind it is functional.
In assay [9] the test system is Rattus norvegicus. Nature of the assay: Percent change in volume of foot edema of test compound to that of positive control was determined at a dose of 31.6 mg/kg in rat; -57/-83. In kind it is functional.
The test system of assay [10] is Rattus norvegicus. Nature of the assay: Percent change in volume of foot edema of test compound to that of positive control was determined at a dose of 10 mg/kg in rat; -41/-59. The class given is functional.
For assay [11], the system named is Rattus norvegicus. Nature of the assay: Percent change in volume of foot edema of test compound to that of positive control was determined at a dose of 31.6 mg/kg in rat; -77/-67. In kind it is functional.
Assay [12] concerns Rattus norvegicus. The assay can be described thus: Percent change in volume of foot edema of test compound to that of positive control was determined at a dose of 31.6 mg/kg in rat; -42/-81. The class given is functional.
Assay [13] concerns Rattus norvegicus. The assay can be described thus: Percent change in volume of foot edema of test compound to that of positive control was determined at a dose of 3.16 mg/kg in rat; -8/-67. In kind it is functional.
For assay [14], the system named is Rattus norvegicus. Nature of the assay: Percent change in volume of foot edema of test compound to that of positive control was determined at a dose of 31.6 mg/kg in rat; -87/-67. The class given is functional.
Assay [15] concerns Rattus norvegicus. Nature of the assay: Percent change in volume of foot edema of test compound to that of positive control was determined at a dose of 10 mg/kg in rat; -73/-59. In kind it is functional.
The species named for the next assay is Cavia porcellus. Nature of the assay: Dose that protects 50% of guinea pig from collapse was determined in guinea pig anaphylaxis assay. In kind it is functional. The following applies: read-out: PD50. Summed up:
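Guinea pigs dosed by gavage (10 mL/kg) with compound in 0.5% Tween 80/water; reference theophylline 100 mg/kg po. At 1–24 h, exposed in chamber to aerosolized 1% (w/v) egg albumin at 10 L air/min for up to 5 min; protected if no collapse within 5 min. PD50 by Litchfield and Wilcoxon.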

Assay [16] relates to Rattus norvegicus. The assay can be described thus: Oral Antiallergic activity in the passive foot anaphylaxis (PFA) assay of various amines at the dose of 3.16 mg/kg; -4/-78. The class given is functional.
Assay [17] relates to Rattus norvegicus. The assay can be described thus: Percent change in volume of foot edema of test compound to that of positive control was determined at a dose of 31.6 mg/kg in rat; -60/-74. In kind it is functional.
Assay [18] relates to Rattus norvegicus. The assay can be described thus: Percent change in volume of foot edema of test compound to that of positive control was determined at a dose of 10 mg/kg in rat; -54/-72. In kind it is functional.
Assay [19] deals with Rattus norvegicus. Nature of the assay: Percent change in volume of foot edema of test compound to that of positive control was determined at a dose of 10 mg/kg in rat; -36/-88. In kind it is functional.
Assay [20] deals with Rattus norvegicus. Nature of the assay: Percent change in volume of foot edema of test compound to that of positive control was determined at a dose of 31.6 mg/kg in rat; -79/-81. In kind it is functional.
The test system of assay [21] is Rattus norvegicus. The assay can be described thus: Percent change in volume of foot edema of test compound to that of positive control was determined at a dose of 10 mg/kg in rat; -40/-81. The class given is functional.
In assay [22] the test system is Rattus norvegicus. The assay can be described thus: Percent change in volume of foot edema of test compound to that of positive control was determined at a dose of 3.16 mg/kg in rat; -20/-78. The class given is functional.
The subject of assay [23] is Rattus norvegicus. Nature of the assay: Percent change in volume of foot edema of test compound to that of positive control was determined at a dose of 10 mg/kg in rat; -49/-81. In kind it is functional.
Assay [24] relates to Rattus norvegicus. Nature of the assay: Percent change in volume of foot edema of test compound to that of positive control was determined at a dose of 31.6 mg/kg in rat; -56/-65. In kind it is functional.
For assay [25], the system named is Rattus norvegicus. The assay can be described thus: Percent change in volume of foot edema of test compound to that of positive control was determined at a dose of 31.6 mg/kg in rat; -27/-65. In kind it is functional.
Assay [26] relates to Rattus norvegicus. Nature of the assay: Percent change in volume of foot edema of test compound to that of positive control was determined at a dose of 10 mg/kg in rat; -38/-88. The class given is functional.
The test system of assay [27] is Rattus norvegicus. The assay can be described thus: Percent change in volume of foot edema of test compound to that of positive control was determined at a dose of 31.6 mg/kg in rat; -87/-83. In kind it is functional.

For `CN(CCC(O)COc1ccccc1)CCN(C)c1ccccc1.O=C(O)C(=O)O` (centres undefined), in the assay on Rattus norvegicus [1], the PFA is recorded as -41.
Consider `Cl.NC(=O)c1ccc(OCC(O)CCN2CCN(c3ccccc3)CC2)cc1` (centres undefined), for which the figures for the PFA in the assay on Rattus norvegicus [2], with Rattus norvegicus [3] and in the assay with Rattus norvegicus [4] were -90, -46 and -32, respectively.
As to `Cl.Cl.N#Cc1ccc(OCC(O)CCN2CCN(c3ccccc3)CC2)cc1` (centres undefined), the values for the PFA with Rattus norvegicus [5] and in the assay with Rattus norvegicus [6] were -64 and -15, respectively.
`CC(=O)c1ccc(OCC(O)CCN2CCN(c3ccccc3)CC2)cc1.Cl.Cl` (centres undefined): in the assay on Rattus norvegicus [7], the PFA was -25.
Regarding `CC(C)(C)c1ccc(OCC(O)CCN2CCN(c3ccccc3)CC2)cc1.Cl` (centres undefined), the PFA was -39 with Rattus norvegicus [8] and -57 with Rattus norvegicus [9].
With `Cc1ccc(N2CCN(CCC(O)COc3ccc(F)cc3)CC2)cc1.Cl.Cl` (centres undefined), the results for the PFA in the assay with Rattus norvegicus [10] and with Rattus norvegicus [11] were -41 and -77, respectively.
Turning to `O=C(O)/C=C\C(=O)O.c1ccc(OCCCCN2CCN(c3ccccc3)CC2)cc1`, the PFA in the assay on Rattus norvegicus [12] is recorded as -42.
Consider `Cl.OC(CCN1CCN(c2ccc(Cl)cc2)CC1)COc1ccc(F)cc1` (centres undefined), for which the results for the PFA in the assay on Rattus norvegicus [13], with Rattus norvegicus [14] and with Rattus norvegicus [15] were -8, -87 and -73, respectively. Moreover, in the assay filed under Cavia porcellus, the ED50 is 7.85 mg/kg.
Consider `Cc1ccc(N2CCN(CCC(O)COc3ccc(Cl)cc3)CC2)cc1.Cl` (centres undefined), for which the PFA was -4 in the assay with Rattus norvegicus [16], -60 with Rattus norvegicus [17] and -54 in the assay with Rattus norvegicus [18].
As for `Cc1cc(OCC(O)CCN2CCN(c3ccccn3)CC2)ccc1Cl.Cl.Cl` (centres undefined), the PFA in the assay with Rattus norvegicus [19] is -36; with Rattus norvegicus [20] it was -79.
`COc1ccc(N2CCN(CCC(O)COc3ccc(Cl)cc3)CC2)cc1.Cl.Cl` (centres undefined): the PFA with Rattus norvegicus [21] is -40; in the assay on Rattus norvegicus [20] it was -79.
Consider `OC(CCN1CCN(c2ccccc2)CC1)COc1ccc(Br)cc1` (centres undefined), for which the values for the PFA in the assay with Rattus norvegicus [22], in the assay with Rattus norvegicus [23] and with Rattus norvegicus [24] were -20, -49 and -56, respectively.
As to `OC(CCN1CCN(c2ccccc2Cl)CC1)COc1ccccc1` (centres undefined), the PFA in the assay on Rattus norvegicus [25] is reported as -27.
Regarding `CC(=O)c1ccc(N2CCN(CCC(O)COc3ccc(F)cc3)CC2)cc1` (centres undefined), the PFA is given as -38 in the assay on Rattus norvegicus [26] and -87 with Rattus norvegicus [27].
